# Data from ChEMBL document CHEMBL3739271, “Synthesis and evaluation of a series of resveratrol analogues as potent anti-cancer agents that target tubulin” (2015).
# Activity calls are given as the source filed them. No cut-off for these calls is given here.
# Key:
# [1] = Cytotoxicity against human IGROV1 cells by SRB assay; format: functional; settings: IGROV-1
# Procedure, shortened: (§1)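 NCI 60-cell-line panel using sulforhodamine B protein stain. Initial single-dose screen at 10^-5 M, then five-dose testing. GI50 is the drug concentration giving a 50% reduction in net protein increase relative to control cells.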
# NCI-H23 = experiment: Cytotoxicity against human NCI-H23 cells by SRB assay; format: functional
# Procedure, shortened: (§2)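 NCI 60 human tumor cell line panel, sulforhodamine B (SRB) protein-stain read-out. Compounds were first screened at a single dose of 10^-5 M, and selected compounds were then tested in a five-dose format. GI50 is the drug concentration giving a 50% reduction in net protein increase relative to control cells.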
# [2] = Cytotoxicity against human RPMI8226 cells by SRB assay; format: functional; settings: RPMI-8226; procedure, shortened: as §2
# [3] = Cytotoxicity against human HOP62 cells by SRB assay; format: functional; settings: HOP-62; procedure, shortened: as §2
# NCI/ADR-RES = experiment: Cytotoxicity against human NCI/ADR-RES cells by SRB assay; format: functional; procedure, shortened: as §2
# [4] = Cytotoxicity against human MOLT4 cells by SRB assay; format: functional; settings: MOLT-4; procedure, shortened: as §2
# CCRF-CEM = experiment: Cytotoxicity against human CCRF-CEM cells by SRB assay; format: functional; procedure, shortened: as §2
# [5] = Cytotoxicity against human HL-60(TB) cells by SRB assay; format: functional; procedure, shortened: as §1
# [6] = Cytotoxicity against human UACC62 cells by SRB assay; format: functional; settings: UACC-62; procedure, shortened: as §2
# KM12 = experiment: Cytotoxicity against human KM12 cells by SRB assay; format: functional; procedure, shortened: as §2
# M14 = experiment: Cytotoxicity against human M14 cells by SRB assay; format: functional; procedure, shortened: as §2
# SR = experiment: Cytotoxicity against human SR cells by SRB assay; format: functional; procedure, shortened: as §2
# SK-MEL-5 = experiment: Cytotoxicity against human SK-MEL-5 cells by SRB assay; format: functional; procedure, shortened: as §2
# MCF7 = experiment: Cytotoxicity against human MCF7 cells by SRB assay; format: functional; procedure, shortened: as §2
# HT-29 = experiment: Cytotoxicity against human HT-29 cells by SRB assay; format: functional; procedure, shortened: as §2
# [7] = Cytotoxicity against human SKOV3 cells by SRB assay; format: functional; settings: SK-OV-3; procedure, shortened: as §2
# [8] = Cytotoxicity against human SW620 cells by SRB assay; format: functional; settings: SW-620; procedure, shortened: as §2
# [9] = Cytotoxicity against human HCT116 cells by SRB assay; format: functional; settings: HCT-116; procedure, shortened: as §2
# [10] = Cytotoxicity against human Hs578T cells by SRB assay; format: functional; settings: Hs-578T; procedure, shortened: as §2
# [11] = Cytotoxicity against human OVCAR4 cells by SRB assay; format: functional; settings: OVCAR-4; procedure, shortened: as §2
# K562 = experiment: Cytotoxicity against human K562 cells by SRB assay; format: functional; procedure, shortened: as §2
# NCI-H522 = experiment: Cytotoxicity against human NCI-H522 cells by SRB assay; format: functional; procedure, shortened: as §2
# [12] = Cytotoxicity against human HCC2998 cells by SRB assay; format: functional; settings: HCC 2998; procedure, shortened: as §2
# [13] = Cytotoxicity against human LOXIMVI cells by SRB assay; format: functional; settings: LOX IMVI; procedure, shortened: as §1
# ACHN = experiment: Cytotoxicity against human ACHN cells by SRB assay; format: functional; procedure, shortened: as §2
# [14] = Cytotoxicity against human UO31 cells by SRB assay; format: functional; settings: UO-31; procedure, shortened: as §2
# [15] = Cytotoxicity against human SF295 cells by SRB assay; format: functional; settings: SF-295; procedure, shortened: as §2
# U-251 = experiment: Cytotoxicity against human U251 cells by SRB assay; format: functional; procedure, shortened: as §2
# [16] = Cytotoxicity against human SNB19 cells by SRB assay; format: functional; settings: SNB-19; procedure, shortened: as §2
# [17] = Cytotoxicity against human SNB75 cells by SRB assay; format: functional; settings: SNB-75; procedure, shortened: as §2
# MDA-MB-231 = experiment: Cytotoxicity against human MDA-MB-231 cells by SRB assay; format: functional; procedure, shortened: as §2
# A498 = experiment: Cytotoxicity against human A498 cells by SRB assay; format: functional; procedure, shortened: as §2
# [18] = Cytotoxicity against human HOP92 cells by SRB assay; format: functional; settings: HOP-92; procedure, shortened: as §2
# MDA-MB-468 = experiment: Cytotoxicity against human MDA-MB-468 cells by SRB assay; format: functional; procedure, shortened: as §2
# SK-MEL-28 = experiment: Cytotoxicity against human SK-MEL-28 cells by SRB assay; format: functional; procedure, shortened: as §2
# [19] = Cytotoxicity against human SF539 cells by SRB assay; format: functional; settings: SF-539; procedure, shortened: as §2
# MDA-MB-435 = experiment: Cytotoxicity against human MDA-MB-435 cells by SRB assay; format: functional; procedure, shortened: as §2
# [20] = Cytotoxicity against human COLO205 cells by SRB assay; format: functional; settings: COLO 205; procedure, shortened: as §2
# [21] = Cytotoxicity against human SF268 cells by SRB assay; format: functional; settings: SF-268; procedure, shortened: as §2
# [22] = Cytotoxicity against human OVCAR3 cells by SRB assay; format: functional; settings: OVCAR-3; procedure, shortened: as §2
# MV4-11 [23] = experiment: Anti-leukemia activity against human MV4-11 cells after 48 hrs by Annexin-V staining; format: functional; settings: MV4-11, 48 h, read-out: LD50 (the source's name)
# Procedure, shortened: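 MV4-11 AML cells exposed to increasing compound concentrations for 24 and 48 h. Viability measured by Annexin V/7-AAD staining and expressed as percent Annexin V-/7-AAD- cells relative to control. N = 5, error bars SD. LD50 values derived from these curves.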
# A549 = experiment: Cytotoxicity against human A549 cells by SRB assay; format: functional; procedure, shortened: as §2
# 786-0 = experiment: Cytotoxicity against human 786-0 cells by SRB assay; format: functional; procedure, shortened: as §2
# [24] = Cytotoxicity against human HCT15 cells by SRB assay; format: functional; settings: HCT-15; procedure, shortened: as §2
# CAKI-1 = experiment: Cytotoxicity against human CAKI-1 cells by SRB assay; format: functional; procedure, shortened: as §2
# SK-MEL-2 = experiment: Cytotoxicity against human SK-MEL-2 cells by SRB assay; format: functional; procedure, shortened: as §2
# MV4-11 [25] = experiment: Inhibition of alpha-tubulin polymerization in human MV4-11 cells at 25 to 100 nM after 2 hrs by Western blotting; format: cell-based
# Procedure, shortened: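 MV4-11 cells treated for 2 hours at 25, 50 and 100 nM. Microtubule polymerization then assessed by immunoblot.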
compound,measurement,setting,value
COc1ccc(/C=C(\C#N)c2ccc(OC)c(OC)c2)cc1O,GI50,[1],60 nM
same,GI50,NCI-H23,70 nM
same,GI50,[2],40 nM
same,GI50,[3],30 nM
same,GI50,NCI/ADR-RES,20 nM
same,GI50,[4],50 nM
same,GI50,CCRF-CEM,30 nM
same,GI50,[5],30 nM
same,GI50,[6],20 nM
same,GI50,KM12,20 nM
same,GI50,M14,30 nM
same,GI50,SR,20 nM
same,GI50,SK-MEL-5,40 nM
same,GI50,MCF7,30 nM
same,GI50,HT-29,570 nM
same,GI50,[7],50 nM
same,GI50,[8],40 nM
same,GI50,[9],40 nM
same,GI50,[10],30 nM
same,GI50,[11],1560 nM
same,GI50,K562,20 nM
same,GI50,NCI-H522,< 10 nM
same,GI50,[12],1810 nM
same,GI50,[13],60 nM
same,GI50,ACHN,80 nM
same,GI50,[14],60 nM
same,GI50,[15],100 nM
same,GI50,U-251,40 nM
same,GI50,[16],50 nM
same,GI50,[17],20 nM
same,GI50,MDA-MB-231,40 nM
same,GI50,A498,20 nM
same,GI50,[18],1690 nM
same,GI50,MDA-MB-468,40 nM
same,GI50,SK-MEL-28,1110 nM
same,GI50,[19],20 nM
same,GI50,MDA-MB-435,< 10 nM
same,GI50,[20],1240 nM
same,GI50,[21],60 nM
same,GI50,[22],20 nM
same,CC50,MV4-11 [23],353 nM
same,GI50,A549,210 nM
same,GI50,786-0,360 nM
same,GI50,[24],40 nM
COc1ccc(/C=C(/C#N)c2ccc(OC)c(OC)c2)cc1O,GI50,[1],70 nM
same,GI50,NCI-H23,80 nM
same,GI50,[2],50 nM
same,GI50,[3],30 nM
same,GI50,NCI/ADR-RES,20 nM
same,GI50,[4],70 nM
same,GI50,CCRF-CEM,40 nM
same,GI50,[5],30 nM
same,GI50,KM12,40 nM
same,GI50,M14,20 nM
same,GI50,SR,30 nM
same,GI50,SK-MEL-5,50 nM
same,GI50,MCF7,30 nM
same,GI50,HT-29,620 nM
same,GI50,[7],50 nM
same,GI50,[8],40 nM
same,GI50,[9],30 nM
same,GI50,[10],30 nM
same,GI50,[11],1070 nM
same,GI50,K562,30 nM
same,GI50,NCI-H522,10 nM
same,GI50,[12],170 nM
same,GI50,[13],70 nM
same,GI50,ACHN,90 nM
same,GI50,[14],90 nM
same,GI50,[15],580 nM
same,GI50,U-251,50 nM
same,GI50,[16],40 nM
same,GI50,[17],20 nM
same,GI50,MDA-MB-231,50 nM
same,GI50,CAKI-1,420 nM
same,GI50,A498,20 nM
same,GI50,[18],860 nM
same,GI50,MDA-MB-468,40 nM
same,GI50,SK-MEL-28,1270 nM
same,GI50,[19],20 nM
same,GI50,MDA-MB-435,< 10 nM
same,GI50,[20],1260 nM
same,GI50,[21],80 nM
same,GI50,[22],20 nM
same,CC50,MV4-11 [23],409 nM
same,GI50,A549,250 nM
same,GI50,786-0,240 nM
same,GI50,[24],30 nM
COc1ccc(/C=C(/C#N)c2cc(OC)c(OC)c(OC)c2)cc1O,GI50,[1],< 10 nM
same,GI50,NCI-H23,< 10 nM
same,GI50,[2],< 10 nM
same,GI50,NCI/ADR-RES,< 10 nM
same,GI50,[4],< 10 nM
same,GI50,CCRF-CEM,< 10 nM
same,GI50,[5],< 10 nM
same,GI50,[6],< 10 nM
same,GI50,KM12,< 10 nM
same,GI50,M14,< 10 nM
same,GI50,SR,< 10 nM
same,GI50,SK-MEL-5,< 10 nM
same,GI50,MCF7,< 10 nM
same,GI50,HT-29,320 nM
same,GI50,[7],< 10 nM
same,GI50,[8],< 10 nM
same,GI50,[9],< 10 nM
same,GI50,[10],< 10 nM
same,GI50,[11],< 10 nM
same,GI50,K562,< 10 nM
same,GI50,NCI-H522,< 10 nM
same,GI50,[12],< 10 nM
same,GI50,[13],< 10 nM
same,GI50,ACHN,< 10 nM
same,GI50,[14],< 10 nM
same,GI50,[15],10 nM
same,GI50,U-251,< 10 nM
same,GI50,[16],< 10 nM
same,GI50,SK-MEL-2,< 10 nM
same,GI50,[17],< 10 nM
same,GI50,MDA-MB-231,< 10 nM
same,GI50,CAKI-1,< 10 nM
same,GI50,A498,< 10 nM
same,GI50,[18],< 10 nM
same,GI50,MDA-MB-468,< 10 nM
same,GI50,SK-MEL-28,< 10 nM
same,GI50,[19],< 10 nM
same,GI50,MDA-MB-435,< 10 nM
same,GI50,[20],300 nM
same,GI50,[21],< 10 nM
same,GI50,[22],< 10 nM
same,inhibition,MV4-11 [25],Active
same,CC50,MV4-11 [23],2.5 nM
same,GI50,A549,< 10 nM
same,GI50,786-0,20 nM
same,GI50,[24],< 10 nM
